Source: ChEMBL document CHEMBL5257120 (Bioorg Med Chem, 2023)

Tests used:
[1] = Toxicity in Swiss albino mouse assessed as change in relative spleen weight at 5 to 1000 mg/kg, po administered for 7 days; type: organism-based; conditions: in vivo, 168 h, dose 5-1000 mg/kg, time 7 day
[2] = Toxicity in Swiss albino mouse assessed as triglyceride level at 5 mg/kg, po administered for 7 days (reference value: 136.88 +/- 3.12 mg/dl); type: organism-based; conditions: in vivo, 168 h, time 7 day
[3] = Toxicity in Swiss albino mouse assessed as cholesterol level at 5 mg/kg, po administered for 7 days (reference value: 140.17 +/- 3.76 mg/dl); type: organism-based; conditions: in vivo, 168 h, time 7 day
[4] = Hepatotoxicity in Swiss albino mouse assessed as alkaline phosphatase level at 1000 mg/kg, po administered for 7 days (reference value: 260.10 +/- 26.76 U/L); type: toxicity, organism-based; conditions: in vivo, 168 h, time 7 day
Summary of the method: (§1)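 Single acute oral dose (5, 50, 300 or 1000 mg/kg) given to Swiss albino mice, n = 6, with 7-day observation. At the end, haematological and serum biochemical parameters were measured. Compared with untreated controls; mean ± SE, ANOVA, p < 0.05.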

[5] = Toxicity in Swiss albino mouse assessed as change in relative liver weight at 5 to 1000 mg/kg, po administered for 7 days; type: organism-based; conditions: in vivo, 168 h, dose 5-1000 mg/kg, time 7 day
[6] = Toxicity in Swiss albino mouse assessed as cholesterol level at 300 mg/kg, po administered for 7 days (reference value: 140.17 +/- 3.76 mg/dl); type: organism-based; conditions: in vivo, 168 h, time 7 day
[7] = Antiinflammatory activity in mouse peritoneal macrophage assessed as inhibition of LPS-induced IL6 production at 10 ug/ml relative to control; type: functional; parameters: scale not given: the % may be the effect or the level left; conditions: dose 10 µg/ml
[8] = Hepatotoxicity in Swiss albino mouse assessed as alkaline phosphatase level at 5 mg/kg, po administered for 7 days (reference value: 260.10 +/- 26.76 U/L); type: toxicity, organism-based; conditions: in vivo, 168 h, time 7 day; summary of the method: as §1
[9] = Toxicity in Swiss albino mouse assessed as morbidity at 5 to 1000 mg/kg, po administered for 7 days; type: organism-based; conditions: in vivo, 168 h, dose 5-1000 mg/kg, time 7 day
[10] = Hepatotoxicity in Swiss albino mouse assessed as SGPT level at 1000 mg/kg, po administered for 7 days (reference value: 17.01 +/- 2.33 U/L); type: toxicity, organism-based; conditions: in vivo, 168 h, time 7 day; summary of the method: as §1

COc1cc(C2/C(=C/c3ccc(/C=C/C(=O)NO)cc3)C(=O)c3cc(OC)c(OC)c(OC)c32)cc(OC)c1OC (stereo not given)
Activity [1]: Non-Toxic | Activity [2]: 146.79 mg/dL | Activity [3]: 162.42 mg/dL | Activity [4]: 277.51 U/L | Activity [5]: Non-Toxic | Activity [6]: 157.14 mg/dL | Activity [7]: 27.01% | Activity [8]: 221.34 U/L | Activity [9]: Non-Toxic | Activity [10]: 22.91 U/L
